Experimental data taken from ChEMBL document CHEMBL5096188, “Quinolinonyl Non-Diketo Acid Derivatives as Inhibitors of HIV-1 Ribonuclease H and Polymerase Functions of Reverse Transcriptase” (J Med Chem, 2021).
Active and inactive are the calls of the source. The calls are words filed in the database; no cut-off is given here.

Legend:
[1] = target: Human immunodeficiency virus type 1 integrase (Human immunodeficiency virus 1, UniProt Q7ZJM1); experiment: Inhibition of recombinant His-tagged HIV-1 NL4-3 integrase expressed in Escherichia coli BL21 pLys using GTGTGGAAAATCTCTAGCA/ACTGCTAGAGATTTTCCACAC as DNA substrate incubated for 2 hrs by densitometric analysis
[2] = Selectivity index, ratio of CC50 for cytotoxicity against human HeLa-CD4-LTR-beta-gal cells to EC50 for antiviral activity against HIV 1 infected in human HeLa-CD4-LTR-beta-gal cells; type: toxicity, cell-based; conditions: read-out: Ratio CC50/EC50
In short: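 Selectivity index is CC50/EC50. Both values come from HeLa-CD4-LTR-β-gal cells at 24 h. EC50 is from β-galactosidase readout after infection with in-house HIV-1 (H9-laï coculture). CC50 is from the CellTiter 96 AQueous One proliferation assay.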

[3] = Metal chelating activity assessed as Mg2+-compound complex formation at 3.8 x 10^-5M by UV-visible spectrophotometric titration analysis; conditions: dose 3.8 10^-5M
In short: (§1)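 Compound in absolute ethanol, titrated with MgCl2 stock solutions (4 10–5 to 0.2 M, diluted in ethanol). UV–vis spectra were recorded from 230 to 370 or 600 nm against ethanol in a 1 cm quartz cuvette, in triplicate. Stoichiometry was found by Job's method using equimolar metal/ligand mixtures. ΔA was plotted against ligand mole fraction, and the maximum was located by linear regression.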

[4] = target: T1, Human immunodeficiency virus type 1 reverse transcriptase (Human immunodeficiency virus 1, UniProt Q72547); experiment: Inhibition of recombinant His-tagged wild-type HIV-1 group M subtype B BH10 reverse transcriptase-associated RNase H activity harboring p66/p51 hetrodimer expressed in Escherichia coli M15 using GTTTTCTTTTCCCCCCTGAC-30 fluorescein/50-CAAAAGAAAAGGGGGGACUG-30 Dabcyl RNA/DNA template-primer as substrate incubated for 1 hr by multilabel counter plate reader analysis
In short: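 His-tagged p66/p51 RT was expressed in E. coli M15, with mutations placed in p66 by site-directed mutagenesis. The mix held 50 mM Tris HCl pH 7.8, 6 mM MgCl2, 1 mM DTT, 80 mM KCl, 250 nM fluorescein/Dabcyl RNA/DNA hybrid and serial compound dilutions, with no preincubation. Reactions were started with enzyme (wt, R448A, K451A 20 ng; K540A 40 ng; N474A 500 ng), run 1 h at 37 °C and read at 490/528 nm. Duplicates were repeated at least twice; IC50 is mean ± SD.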

[5] = target: T1, Human immunodeficiency virus type 1 reverse transcriptase; experiment: Inhibition of HIV-1 reverse transcriptase associated RNA-dependent DNA polymerase activity using poly(A)-oligo(dT) as template/primer incubated for 30 mins by multilabel counter plate reader analysis
[6] = Metal chelating activity assessed as Mg2+-compound complex formation at 4.1 x 10^-5 M by UV-visible spectrophotometric titration analysis; conditions: dose 4.1 10^-5M; in short: as §1

Chain of Human immunodeficiency virus type 1 integrase (Q7ZJM1 whole entry): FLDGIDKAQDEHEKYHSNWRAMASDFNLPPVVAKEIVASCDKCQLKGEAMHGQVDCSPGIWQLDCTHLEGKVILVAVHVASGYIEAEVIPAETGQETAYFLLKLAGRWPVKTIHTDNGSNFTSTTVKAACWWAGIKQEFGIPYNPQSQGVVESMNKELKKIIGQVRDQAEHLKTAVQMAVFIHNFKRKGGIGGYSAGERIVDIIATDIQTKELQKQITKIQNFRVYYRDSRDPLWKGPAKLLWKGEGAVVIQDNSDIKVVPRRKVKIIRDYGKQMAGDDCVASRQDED

IC50 [1] | Compound | IC50 [4] | other results
> 100 µM | CCOC(=O)/C=C/C(=O)/C=C/c1cccn1Cc1ccccc1Cl | – | selectivity ratio [2]: > 13.7
> 100 µM | O=C(O)c1cn(Cc2ccc(F)cc2)c2ccc(OCc3cccc4ccccc34)cc2c1=O | – | Activity [3]: Active
– | O=C(O)c1cn(Cc2ccc(F)cc2)c2ccc(C(F)(F)F)cc2c1=O | > 100 µM | –
– | CCOC(=O)c1cn(Cc2ccc(F)cc2)c2ccc(OCc3ccc(-c4ccccc4)cc3)cc2c1=O | > 100 µM | –
– | O=C(O)c1cn(Cc2ccc(F)cc2)c2ccccc2c1=O | > 100 µM | –
– | CCOC(=O)c1cn(Cc2ccc(F)cc2)c2ccc(C#N)cc2c1=O | > 100 µM | –
> 250 µM | O=C(O)c1cn(Cc2ccc(F)cc2)c2ccc(OCc3ccc(-c4ccccc4)cc3)cc2c1=O | – | –
– | CCOC(=O)c1cn(Cc2ccc(F)cc2)c2ccc(O)cc2c1=O | > 100 µM | –
– | O=C(/C=C/c1ccc2c(c1)c(=O)c(C(=O)O)cn2Cc1ccc(F)cc1)c1ccccc1 | – | IC50 [5]: > 100 µM
– | N#Cc1ccc2c(c1)c(=O)c(C(=O)O)cn2Cc1ccc(F)cc1 | > 100 µM | –
> 100 µM | O=C(O)c1cn(Cc2ccc(F)cc2)c2ccc(OCc3ccc4c(c3)OCO4)cc2c1=O | – | –
> 100 µM | O=C(O)c1cn(Cc2ccc(F)cc2)c2ccc(OCc3cccc(Cl)c3Cl)cc2c1=O | – | –
– | CCOC(=O)c1cn(Cc2ccc(F)cc2)c2ccc(OC)cc2c1=O | > 100 µM | –
> 100 µM | CCOC(=O)c1cn(Cc2ccc(F)cc2)c2ccc(C(C)=O)cc2c1=O | – | –
– | CCOC(=O)c1cn(Cc2ccc(F)cc2)c2ccc(OCc3cccc4ccccc34)cc2c1=O | – | Activity [6]: Active
– | COc1ccc2c(c1)c(=O)c(C(=O)O)cn2Cc1ccc(F)cc1 | > 100 µM | –
– | CCOC(=O)c1cn(Cc2ccc(F)cc2)c2ccc(OCCCN(C)C)cc2c1=O | > 100 µM | –
– | CCOC(=O)c1cn(Cc2ccc(F)cc2)c2ccc(S(C)(=O)=O)cc2c1=O | > 100 µM | –
> 100 µM | CC(=O)c1ccc2c(c1)c(=O)c(C(=O)O)cn2Cc1ccc(F)cc1 | – | –
